These results are taken from ChEMBL document CHEMBL1641479, “2-Substituted (S)-2-(3,3-dimethyl-1-oxo-10,10a-dihydroimidazo[1,5-b]isoquinolin-2(1H,3H,5H)-yl)acetic acids: Conformational prediction, synthesis, anti-thrombotic and vasodilative evaluation” (Bioorg Med Chem, 2011).

The term inhibition denotes the change of the read-out against control, counted positive when it falls. By IC50 is commonly meant the concentration needed to halve the response being measured.

Square brackets hold non-standard residues; d marks the D form. Peptide text beside a SMILES is read from it. Tic = O=C(O)[C@@H]1Cc2ccccc2CN1

Assay [1] has as its system Rattus norvegicus. Description: Antithrombotic activity in Wistar rat assessed as thrombus weight at 15 umol/kg, iv (reference value: 28.54 +/- 2.62 mg). Type of assay: functional.
Assay [2] can be described thus: Antiplatelet activity against pig platelet assessed as inhibition of thrombin-induced platelet aggregation at 10 uM by spectrophotometry. Type of assay: functional. The note with it: Sus scrofa. A digest of the protocol: (§1)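 Pig blood (six pigs) spun 1000 rpm 10 min for PRP, then 1500 rpm 10 min for PPP; PRP adjusted to 2×10^8 platelets/mL with autologous PPP. Compound (final 100 µM to 1 nM, diluted in NS from DMSO/NS stock) or NS added, then inducer at final PAF 0.1 µM, ADP 10 µM, AA 350 µM or thrombin 0.1 U/mL.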

Assay [3] can be described thus: Antiplatelet activity against pig platelet assessed as inhibition of PAF-induced platelet aggregation at 10 uM by spectrophotometry. In kind it is functional. The conditions noted are these: Sus scrofa. A digest of the protocol:
as §1

A further assay relates to Aorta. Description: Inhibition of noradrenaline-induced contraction in Wistar rat thoracic aortic ring assessed as vasorelaxant activity at 300 uM treated after noradrenaline challenge. Set-up: scale not given: the % may be the effect or the level left. Type of assay: functional. In short, it runs like this: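 Male Wistar rats, 250–300 g, were decapitated and aortic strips were mounted in 37 °C Krebs solution (pH 7.4) gassed with 95% O2/5% CO2, connected to a tension transducer. Strips were contracted with 59 µM noradrenaline, washed, stabilised 30 min, then re-contracted with 59 µM noradrenaline. At peak contraction, compound in ethanol or ethanol alone was added and relaxation was recorded.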

In assay [4] the test system is Rattus norvegicus. Description: Antithrombotic activity in Wistar rat assessed as thrombus weight at 15 umol/kg, iv (reference value: 25.99 +/- 2.41 mg). Type of assay: functional.
The nature of assay [5]: Antiplatelet activity against pig platelet assessed as inhibition of arachidonic acid-induced platelet aggregation at 10 uM by spectrophotometry. Type of assay: functional. The note with it: Sus scrofa. In short, it runs like this:
as §1

Assay [6] in a line: Antiplatelet activity against pig platelet assessed as inhibition of ADP-induced platelet aggregation at 10 uM by spectrophotometry. Type of assay: functional. The note with it: Sus scrofa. A digest of the protocol:
as §1

A short description of assay [7]: Antiplatelet activity against pig platelet assessed as inhibition of arachidonic acid-induced platelet aggregation by spectrophotometry. In kind it is functional, cell-based. The note with it: Sus scrofa. In short, it runs like this:
as §1

A short description of assay [8]: Antiplatelet activity against pig platelet assessed as inhibition of thrombin-induced platelet aggregation by spectrophotometry. In kind it is functional, cell-based. The note with it: Sus scrofa. In short, it runs like this:
as §1

Assay [9] in a line: Antiplatelet activity against pig platelet assessed as inhibition of ADP-induced platelet aggregation by spectrophotometry. Type of assay: functional, cell-based. The note with it: Sus scrofa. In short, it runs like this:
as §1

The nature of assay [10]: Antiplatelet activity against pig platelet assessed as inhibition of PAF-induced platelet aggregation by spectrophotometry. Type of assay: functional, cell-based. The note with it: Sus scrofa. In short, it runs like this: as §1

For the compound `C[C@H](NC(=O)[C@@H]1Cc2ccccc2CN1)C(=O)O` (H-[Tic]-Ala-OH), the Activity with Rattus norvegicus [1] came to 21.4 mg.
Turning to `O=C(O)[C@H](Cc1ccccc1)NC(=O)[C@@H]1Cc2ccccc2CN1` (H-[Tic]-Phe-OH), the Activity with Rattus norvegicus [1] is listed as 19.11 mg.
Take `COC(=O)[C@H](CCCNC(=N)N[N+](=O)[O-])N1C(=O)[C@@H]2Cc3ccccc3CN2C1(C)C`: the inhibition at 10 µM is 31.4% in assay [2], 65.3% in assay [3], 30.6% in assay [5] and 58.4% in assay [6]. Besides, the Activity with Aorta is given as 6.78%; in the assay on Rattus norvegicus [4] it was 23.61 mg.
Turning to `COC(=O)[C@H](C)N1C(=O)[C@@H]2Cc3ccccc3CN2C1(C)C`, the inhibition at 10 µM in assay [2] was found to be 11.7%; in [3], 46.3%; in [5] it was 40.5%; in [6] it was 10.2%. Moreover, the Activity in the assay on Aorta came out at 34.1%; in the assay on Rattus norvegicus [4], 22.51 mg.
Regarding `CC(C)C[C@H](NC(=O)[C@@H]1Cc2ccccc2CN1)C(=O)O` (H-[Tic]-Leu-OH), in the assay with Rattus norvegicus [1], the Activity is listed as 20.23 mg.
Take `O=C(O)[C@H](CS)NC(=O)[C@@H]1Cc2ccccc2CN1` (H-[Tic]-Cys-OH): in the assay on Rattus norvegicus [1], the Activity is given as 20.91 mg.
The same measure, in the same setting: the result for `CC(C)[C@H](NC(=O)[C@@H]1Cc2ccccc2CN1)C(=O)O` (H-[Tic]-Val-OH) reads 19.2 mg; that for `NC(=O)C[C@H](NC(=O)[C@@H]1Cc2ccccc2CN1)C(=O)O` (H-[Tic]-Asn-OH), 20.24 mg.
Regarding `COC(=O)CC[C@@H](C(=O)OC)N1C(=O)[C@@H]2Cc3ccccc3CN2C1(C)C`, the inhibition at 10 µM in [2] is 28%; in assay [3], 45.2%; in assay [5], 37.4%; in assay [6] it was 22.5%. For the same compound, the Activity with Aorta was determined as 42.48%; in the assay with Rattus norvegicus [4], 19.9 mg.
Take `COC(=O)[C@H](CCSC)N1C(=O)[C@@H]2Cc3ccccc3CN2C1(C)C`: the inhibition at 10 µM stood at 36.8% in [2], 31.9% in assay [3], 30.1% in assay [5] and 34% in assay [6]. Moreover, the Activity in the assay with Aorta came out at 43.06%; in the assay on Rattus norvegicus [4] it was 20.11 mg.
`COC(=O)[C@H](CC(C)C)N1C(=O)[C@@H]2Cc3ccccc3CN2C1(C)C`: the inhibition at 10 µM in [2] is 38.3%; in [3] it was 29.2%; in [5] it was 37.5%; in assay [6], 31.4%. Moreover, the figures for the Activity in the assay on Aorta and in the assay with Rattus norvegicus [4] were 74.68% and 14.1 mg, respectively.
For `COC(=O)[C@H](C(C)C)N1C(=O)[C@@H]2Cc3ccccc3CN2C1(C)C`, the inhibition at 10 µM in assay [2] turned out to be 30.9%; in assay [3], 34.6%; in assay [5], 32.4%; in assay [6], 35%. The Activity in the assay with Aorta was determined as 54.99%; in the assay on Rattus norvegicus [4], 15.66 mg.
Consider `O=C(O)C[C@H](NC(=O)[C@@H]1Cc2ccccc2CN1)C(=O)O` (H-[Tic]-Asp-OH), for which the Activity in the assay with Rattus norvegicus [1] is 21.67 mg.
Same read-out and setting: the result for `C[C@@H](O)[C@H](NC(=O)[C@@H]1Cc2ccccc2CN1)C(=O)O` (H-[Tic]-Thr-OH) reads 21.25 mg.
For `O=C(O)[C@H](Cc1cc2ccccc2[nH]1)NC(=O)[C@@H]1Cc2ccccc2CN1`, the IC50 was found to be 374 nM in assay [7], 234 nM in [8], 120 nM in assay [9] and 668 nM in assay [10]. Further, the Activity in the assay with Rattus norvegicus [1] stood at 21.3 mg.
In the case of `COC(=O)[C@H](CC(N)=O)N1C(=O)[C@@H]2Cc3ccccc3CN2C1(C)C`, the inhibition at 10 µM stood at 19.8% in assay [2], 25.8% in assay [3], 30.1% in [5] and 33.9% in assay [6]. For the same compound, the Activity was 47.89% with Aorta and 19.54 mg in the assay on Rattus norvegicus [4].
Consider `NC(=O)CC[C@H](NC(=O)[C@@H]1Cc2ccccc2CN1)C(=O)O` (H-[Tic]-Gln-OH), for which the Activity in the assay on Rattus norvegicus [1] was 22.08 mg.
On the same count and under the same terms, as for `O=C(O)CNC(=O)[C@@H]1Cc2ccccc2CN1` (H-[Tic]-Gly-OH), the figure is 20.24 mg.
In the case of `COC(=O)[C@H](Cc1ccc(O)cc1)N1C(=O)[C@@H]2Cc3ccccc3CN2C1(C)C`, the inhibition at 10 µM in assay [2] came out at 25.3%; in [3], 59%; in [5], 52.2%; in assay [6], 53.1%. In addition, the Activity in the assay on Aorta turned out to be 15.56%; in the assay on Rattus norvegicus [4] it was 23.71 mg.
For `COC(=O)[C@H](C(C)O)N1C(=O)[C@@H]2Cc3ccccc3CN2C1(C)C` (some centres undefined), the inhibition at 10 µM amounted to 57.2% in assay [2], 59.9% in assay [3], 45% in assay [5] and 46.3% in assay [6]. Also, the Activity was determined as 35.21% in the assay with Aorta and 20.01 mg with Rattus norvegicus [4].
In the case of `COC(=O)[C@H](CS)N1C(=O)[C@@H]2Cc3ccccc3CN2C1(C)C`, the inhibition at 10 µM in [2] came to 30.8%; in assay [3], 53.7%; in assay [5] it was 60.7%; in [6], 68.9%. In addition, the Activity with Aorta is reported as 96.3%; with Rattus norvegicus [4], 12.9 mg.
For `CCC(C)[C@@H](C(=O)OC)N1C(=O)[C@@H]2Cc3ccccc3CN2C1(C)C` (some centres undefined), the inhibition at 10 µM is 60.9% in assay [2], 51.3% in [3], 49.4% in assay [5] and 48.2% in assay [6]. Besides, the Activity in the assay with Aorta worked out at 99%; in the assay on Rattus norvegicus [4], 13.32 mg.
In the case of `COC(=O)C[C@@H](C(=O)OC)N1C(=O)[C@@H]2Cc3ccccc3CN2C1(C)C`, the inhibition at 10 µM in assay [2] came to 60.1%; in assay [3], 18.6%; in assay [5], 57.7%; in [6], 24.6%. For the same compound, the Activity in the assay with Aorta is 64.09%; with Rattus norvegicus [4], 18.2 mg.
Consider `COC(=O)[C@H](Cc1ccccc1)N1C(=O)[C@@H]2Cc3ccccc3CN2C1(C)C`, for which the inhibition at 10 µM in assay [2] was determined as 57.8%; in [3], 56.3%; in [5] it was 46.8%; in [6], 44.5%. The results for the Activity in the assay with Aorta and in the assay on Rattus norvegicus [4] were 32.18% and 20.62 mg, respectively.
In the case of `O=C(O)[C@H](CO)NC(=O)[C@@H]1Cc2ccccc2CN1` (H-[Tic]-Ser-OH), the Activity with Rattus norvegicus [1] came to 23.58 mg.
As to `COC(=O)[C@H](CCCCNC(=O)OCc1ccccc1)N1C(=O)[C@@H]2Cc3ccccc3CN2C1(C)C`, the inhibition at 10 µM in assay [2] worked out at 18.4%; in assay [3], 11.2%; in assay [5], 33.7%; in [6] it was 20.9%. For the same compound, the values for the Activity in the assay on Aorta and with Rattus norvegicus [4] were 68.21% and 17.14 mg, respectively.
As to `COC(=O)CN1C(=O)[C@@H]2Cc3ccccc3CN2C1(C)C`, the inhibition at 10 µM in assay [2] worked out at 10.9%; in [3], 44.5%; in assay [5], 58.9%; in assay [6], 66.1%. The Activity in the assay on Aorta turned out to be 75.35%; in the assay with Rattus norvegicus [4], 15.21 mg.
As for `O=C(O)[C@H](Cc1c[nH]cn1)NC(=O)[C@@H]1Cc2ccccc2CN1` (H-[Tic]-His-OH), the Activity in the assay with Rattus norvegicus [1] turned out to be 20.86 mg.
Regarding `O=C(O)CC[C@H](NC(=O)[C@@H]1Cc2ccccc2CN1)C(=O)O` (H-[Tic]-Glu-OH), in the assay with Rattus norvegicus [1], the Activity turned out to be 19.69 mg.
Same read-out and setting: the result for `CCC(C)[C@H](NC(=O)[C@@H]1Cc2ccccc2CN1)C(=O)O` (single isomer, unassigned) reads 20.03 mg; that for `CSCC[C@H](NC(=O)[C@@H]1Cc2ccccc2CN1)C(=O)O` (H-[Tic]-Met-OH), 21.74 mg.
Same read-out and setting: as for `NCCCC[C@H](NC(=O)[C@@H]1Cc2ccccc2CN1)C(=O)O` (H-[Tic]-Lys-OH), the figure is 21.28 mg.
As for `COC(=O)[C@H](CCC(N)=O)N1C(=O)[C@@H]2Cc3ccccc3CN2C1(C)C`, the inhibition at 10 µM in assay [2] came to 69%; in [3] it was 25.9%; in [5], 48.1%; in [6] it was 31.8%. For the same compound, the results for the Activity with Aorta and in the assay with Rattus norvegicus [4] were 38.61% and 22.7 mg, respectively.
Turning to `O=C(O)[C@@H](NC(=O)[C@@H]1Cc2ccccc2CN1)NC1CCC1`, the IC50 in [7] turned out to be 103 nM; in assay [8] it was 185 nM; in assay [9], 364 nM; in [10] it was 1400 nM. The Activity in the assay on Rattus norvegicus [1] is on record as 20.25 mg.
As to `O=C(O)[C@H](Cc1ccc(O)cc1)NC(=O)[C@@H]1Cc2ccccc2CN1` (H-[Tic]-Tyr-OH), in the assay with Rattus norvegicus [1], the Activity is on record as 19.31 mg.
For the compound `N=C(N)NCCC[C@H](NC(=O)[C@@H]1Cc2ccccc2CN1)C(=O)O` (H-[Tic]-Arg-OH), the Activity in the assay on Rattus norvegicus [1] stood at 18.73 mg.
